This passage reports IC50 results from ChEMBL document CHEMBL3421599, “Diterpene alkaloids with an aza-ent-kaurane skeleton from Isodon rubescens” (J Nat Prod, 2015).

For assay [1], the system named is SMMC-7721. In words: Cytotoxicity against human SMMC7721 cells after 48 hrs by MTT assay. It is filed as functional, cell-based. In outline: (§1)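 Cells seeded at 5000 to 10 000 per well, exposed to compounds at a range of concentrations for 48 h at 37 °C. MTT then added for 4 h at 37 °C under 5% CO2. Formazan dissolved in 10% SDS and absorbance read at 595 nm. Each concentration tested in triplicate. IC50 derived by the Reed and Muench method, with cisplatin as positive control.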

The test system of assay [2] is A549. In words: Cytotoxicity against human A549 cells after 48 hrs by MTT assay. Format: functional, cell-based. In outline:
as §1
Background: Tetrazolium assays rely on reduction of a dye to a coloured formazan, in cell work by metabolically active cells.

The subject of assay [3] is MCF7. The assay is described as follows: Cytotoxicity against human MCF7 cells after 48 hrs by MTT assay. Format: functional, cell-based. In outline:
as §1

In assay [4] the test system is SW480. In words: Cytotoxicity against human SW480 cells after 48 hrs by MTT assay. Format: functional, cell-based. In outline: as §1
A short description of assay [5]: Cytotoxicity against human HL60 cells after 48 hrs by MTT assay. It is filed as functional, cell-based, HL-60. Put shortly:
as §1

Where [6] appears, read: Homo sapiens, SMMC-7721, 48 h, read-out: IC50.
Setting [7] is: Homo sapiens, A549, 48 h, read-out: IC50.
Setting [8] is: Homo sapiens, MCF7, 48 h, read-out: IC50.
[9] abbreviates: Homo sapiens, SW480, 48 h, read-out: IC50.
The mark [10] stands for this setting: Homo sapiens, HL-60, 48 h, read-out: IC50.

In general, IC50 refers to the concentration that inhibits the measured activity by half. For the compound `C=C1C(=O)[C@]23[C@H](O)[C@H]1CC[C@H]2[C@@]12CO[C@]3(O)[C@@H](O)[C@@H]1C(C)(C)CC[C@@H]2O` [ORIDONIN], the 50% inhibitory concentration (IC50) in assay [1] (setting [6]), in assay [2] (setting [7]), in assay [3] (setting [8]), in assay [4] (setting [9]) and in assay [5] (setting [10]) was 7.2 µM each time.

As for `C=C1C(=O)[C@]23[C@H](O)[C@H]1CC[C@H]2[C@@]12C=N[C@@]3(O)[C@@H](O)[C@@H]1C(C)(C)CC[C@@H]2O`, the concentration for half-maximal inhibition (IC50) in assay [1] (setting [6]), in assay [2] (setting [7]), in assay [3] (setting [8]), in assay [4] (setting [9]) and in assay [5] (setting [10]) was greater than 40 µM in each case.

Consider `C=C1C(=O)O[C@H]2C[C@@H]1C[C@H]1[C@@H]2[C@@]23C(OC)O[C@@]1(O)[C@@H](O)[C@@H]2C(C)(C)CC[C@@H]3O` (stereo not given in full), for which the 50% inhibitory concentration (IC50) entry in assay [1] (smmc-7721), in assay [2] (a549), in assay [3] (mcf7), in assay [4] (sw480) and in assay [5] (hl-60) was “Active” in each case.

As to `C=C1C(=O)OC2CC1C[C@H]1[C@@H]2[C@@]23C=NC1(O)[C@@H](O)[C@@H]2C(C)(C)CC[C@@H]3O`, the IC50 entry in assay [1] (smmc-7721), in assay [2] (a549), in assay [3] (mcf7), in assay [4] (sw480) and in assay [5] (hl-60) was “Not Active” each time.
